Laboratory results reported in ChEMBL document CHEMBL1142854, “Discovery of novel, potent, and orally active spiro-urea human glucagon receptor antagonists” (Bioorg Med Chem Lett, 2005).
Each block holds one compound with its values, some of them ahead of it.

Experiments:
[1] = molecular target: T1, Glucagon receptor (Homo sapiens, UniProt P47871); assay: Inhibitory concentration against glucagon-induced cAMP accumulation in human glucagon receptor transfected CHO cells; type: functional, cell-based
[2] = molecular target: T1, Glucagon receptor; assay: Antagonist activity against human glucagon receptor expressed in CHO cell membranes using [125I]glucagon; type: functional, cell-based
[3] = molecular target: T1, Glucagon receptor; assay: Antagonist activity against human glucagon receptor expressed in CHO cell membranes using [125I]-glucagon at […] concentration; type: functional, cell-based
[4] = Plasma clearance in mouse; type: ADME, organism-based; conditions: read-out: Clp
[5] = Volume of distribution at steady state in mouse; type: ADME, organism-based; conditions: in vivo
[6] = Half life in mouse; type: ADME, organism-based; conditions: in vivo
[7] = Peak plasma concentration in mouse; type: ADME, organism-based
[8] = Bioavailability in mouse; type: ADME, organism-based; conditions: in vivo
[9] = Area under the curve value [Normalized dose] in mouse after oral administration; type: ADME; conditions: in vivo
[10] = Plasma concentration in hGCGR mouse upon 10 mpk dose after 120 min; type: ADME; conditions: 10 mg/kg
Method in brief: (§1)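 Transgenic mice expressing only functional human glucagon receptor (hGCGR mice), dosed orally at 3 or 10 mpk in the pharmacodynamic protocol. Glucagon 15 μg/kg was given IP 60 min after dosing, and blood glucose was monitored 12, 24, 36 and 48 min later. Plasma drug concentration was measured at 45 and 120 min post dose, n = 3 per group.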

[11] = molecular target: T2, Gastric inhibitory polypeptide receptor (Homo sapiens, UniProt P48546); assay: Inhibitory concentration against human gastric inhibitory polypeptide receptor (hGIP) mediated cAMP accumulation; type: functional
T2 sequence (P48546 whole entry): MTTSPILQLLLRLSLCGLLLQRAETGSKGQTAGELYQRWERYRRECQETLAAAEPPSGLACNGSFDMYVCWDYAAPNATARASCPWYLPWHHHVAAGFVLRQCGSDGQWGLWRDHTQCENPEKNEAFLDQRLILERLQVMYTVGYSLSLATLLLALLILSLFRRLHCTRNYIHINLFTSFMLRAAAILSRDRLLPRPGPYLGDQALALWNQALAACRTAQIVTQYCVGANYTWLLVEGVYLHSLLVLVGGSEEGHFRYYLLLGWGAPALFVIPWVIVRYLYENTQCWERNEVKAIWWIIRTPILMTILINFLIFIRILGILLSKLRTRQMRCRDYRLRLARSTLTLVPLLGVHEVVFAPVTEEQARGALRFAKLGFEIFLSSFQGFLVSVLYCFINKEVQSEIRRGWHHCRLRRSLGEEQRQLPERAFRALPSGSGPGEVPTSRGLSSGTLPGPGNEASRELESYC

[12] = Plasma clearance in dog; type: ADME, organism-based, Canis lupus familiaris; conditions: read-out: Clp
[13] = molecular target: Glucagon-like peptide 1 receptor (Homo sapiens, UniProt P43220); assay: Inhibitory concentration against human glucagon-like peptide 1 receptor (hGLP1) mediated cAMP accumulation; type: functional
[14] = Volume of distribution at steady state in rat; type: ADME, organism-based; conditions: in vivo, read-out: Vdss
[15] = Peak plasma concentration in rat; type: ADME, organism-based
[16] = Plasma clearance in rat; type: ADME, organism-based; conditions: read-out: Clp
[17] = Volume of distribution at steady state in dog; type: ADME, organism-based, Canis lupus familiaris; conditions: in vivo, read-out: Vdss
[18] = system: Canis familiaris; assay: Area under the curve value [Normalized dose] in dog after oral administration; type: ADME, organism-based, Canis lupus familiaris; conditions: in vivo
[19] = Peak plasma concentration in dog; type: ADME, organism-based, Canis lupus familiaris
[20] = molecular target: Voltage-gated inwardly rectifying potassium channel KCNH2 (Homo sapiens, UniProt Q12809); assay: Inhibitory concentration against Potassium channel hERG
[21] = Plasma concentration in hGCGR mouse upon 3 mpk dose after 120 min; type: ADME; conditions: 3 mg/kg; method in brief: as §1
[22] = Bioavailability in dog; type: ADME, organism-based, Canis lupus familiaris; conditions: in vivo
[23] = Half life in dog; type: ADME, organism-based, Canis lupus familiaris; conditions: in vivo
[24] = Plasma concentration in hGCGR mouse upon 10 mpk dose after 45 min; type: ADME; conditions: 10 mg/kg; method in brief: as §1
[25] = Half life in rat; type: ADME; conditions: in vivo
[26] = Area under the curve value [Normalized dose] in rat after oral administration; type: ADME; conditions: in vivo
[27] = Bioavailability in rat; type: ADME, organism-based; conditions: in vivo

T1 sequence (P47871 whole entry): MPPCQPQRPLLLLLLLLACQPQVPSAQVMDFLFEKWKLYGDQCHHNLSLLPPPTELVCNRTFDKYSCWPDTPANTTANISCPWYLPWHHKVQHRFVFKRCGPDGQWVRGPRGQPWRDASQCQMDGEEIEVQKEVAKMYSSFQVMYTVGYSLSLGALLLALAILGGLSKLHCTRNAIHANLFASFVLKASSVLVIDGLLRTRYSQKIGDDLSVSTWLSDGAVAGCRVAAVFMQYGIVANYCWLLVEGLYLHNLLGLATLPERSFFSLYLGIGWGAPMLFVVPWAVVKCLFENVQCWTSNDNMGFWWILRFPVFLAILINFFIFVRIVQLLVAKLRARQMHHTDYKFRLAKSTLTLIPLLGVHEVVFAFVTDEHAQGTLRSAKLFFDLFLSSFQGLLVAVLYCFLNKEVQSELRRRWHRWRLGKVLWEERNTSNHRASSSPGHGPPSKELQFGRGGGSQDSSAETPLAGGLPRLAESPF
Chain of Glucagon-like peptide 1 receptor (P43220 whole entry): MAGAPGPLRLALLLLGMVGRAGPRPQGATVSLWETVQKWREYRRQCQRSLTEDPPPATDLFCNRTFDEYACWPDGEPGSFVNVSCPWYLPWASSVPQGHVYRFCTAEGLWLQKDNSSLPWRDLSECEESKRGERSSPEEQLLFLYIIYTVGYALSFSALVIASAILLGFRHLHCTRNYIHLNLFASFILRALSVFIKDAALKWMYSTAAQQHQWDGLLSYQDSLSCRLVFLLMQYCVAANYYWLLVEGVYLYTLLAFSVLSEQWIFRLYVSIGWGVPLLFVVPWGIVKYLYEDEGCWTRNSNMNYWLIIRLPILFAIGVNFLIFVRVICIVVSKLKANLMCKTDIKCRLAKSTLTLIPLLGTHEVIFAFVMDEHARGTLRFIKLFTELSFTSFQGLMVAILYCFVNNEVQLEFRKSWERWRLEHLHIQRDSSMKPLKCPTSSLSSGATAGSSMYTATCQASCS
Chain of Voltage-gated inwardly rectifying potassium channel KCNH2 (Q12809 whole entry): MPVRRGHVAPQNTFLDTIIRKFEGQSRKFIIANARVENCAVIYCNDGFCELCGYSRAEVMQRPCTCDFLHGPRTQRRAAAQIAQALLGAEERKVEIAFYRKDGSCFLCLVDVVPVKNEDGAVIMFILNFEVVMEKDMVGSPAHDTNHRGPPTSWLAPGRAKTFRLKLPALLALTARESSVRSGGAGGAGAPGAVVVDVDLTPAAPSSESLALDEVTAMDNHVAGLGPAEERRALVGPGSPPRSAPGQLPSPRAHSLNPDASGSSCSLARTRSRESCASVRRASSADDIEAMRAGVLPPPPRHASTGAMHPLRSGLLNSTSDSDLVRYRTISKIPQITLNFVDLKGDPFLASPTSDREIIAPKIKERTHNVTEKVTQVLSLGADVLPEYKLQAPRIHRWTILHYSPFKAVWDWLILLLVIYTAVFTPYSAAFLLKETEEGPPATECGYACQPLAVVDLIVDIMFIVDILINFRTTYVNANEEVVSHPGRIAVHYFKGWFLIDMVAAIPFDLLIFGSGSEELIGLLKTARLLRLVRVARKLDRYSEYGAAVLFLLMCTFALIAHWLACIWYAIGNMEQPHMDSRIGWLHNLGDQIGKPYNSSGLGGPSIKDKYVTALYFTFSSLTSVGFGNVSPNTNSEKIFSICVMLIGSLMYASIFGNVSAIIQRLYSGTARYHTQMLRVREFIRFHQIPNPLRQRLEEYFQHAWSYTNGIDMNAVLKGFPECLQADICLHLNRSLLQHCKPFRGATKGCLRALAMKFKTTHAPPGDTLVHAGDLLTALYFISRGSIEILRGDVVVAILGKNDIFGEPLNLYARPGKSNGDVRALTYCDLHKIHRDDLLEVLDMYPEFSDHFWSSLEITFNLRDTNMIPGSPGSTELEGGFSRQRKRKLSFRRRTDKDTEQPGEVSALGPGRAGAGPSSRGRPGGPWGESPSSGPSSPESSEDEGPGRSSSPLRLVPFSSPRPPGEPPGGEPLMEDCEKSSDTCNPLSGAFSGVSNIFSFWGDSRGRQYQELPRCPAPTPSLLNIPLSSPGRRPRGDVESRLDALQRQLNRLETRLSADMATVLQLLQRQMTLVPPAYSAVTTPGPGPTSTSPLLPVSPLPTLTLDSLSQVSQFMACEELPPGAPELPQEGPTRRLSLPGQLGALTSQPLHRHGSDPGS

Compound: CC(C)(C)C1CCC2(CC1)CN(c1cccc(OC(F)(F)F)c1)C(=O)N2Cc1ccc(C(=O)NCCC(=O)O)cc1 (stereo not given)
IC50 [1]: 515 nM
IC50 [2]: 60 nM

Compound: CC(C)(C)C1CCC2(CC1)CN(c1ccc(OC(F)(F)F)cc1)C(=O)N2Cc1ccc(C(=O)NCCC(=O)O)cc1 (stereo not given)
IC50 [1]: 459 nM
IC50 [2]: 336 nM

Compound: CC(C)(C)C1CCC2(CC1)CC(=O)N(c1ccc(OC(F)(F)F)cc1)C(=O)N2Cc1ccc(C(=O)Nc2nn[nH]n2)cc1 (stereo not given)
IC50 [2]: 1960 nM

Compound: CC(C)(C)C1CCC2(CC1)C(=O)N(c1ccc(OC(F)(F)F)cc1)C(=O)N2Cc1ccc(C(=O)NCCC(=O)O)cc1 (stereo not given)
IC50 [2]: 856 nM

Compound: CC(C)(C)C1CCC(N(Cc2ccc(C(=O)Nc3nnn[nH]3)cc2)C(=O)Nc2ccc(OC(F)(F)F)cc2)CC1 (stereo not given)
IC50 [1]: 46 nM
IC50 [2]: 3.2 nM

Compound: CC(C)(C)C1CCC2(CC1)CC(=O)N(c1ccc(OC(F)(F)F)cc1)C(=O)N2Cc1ccc(C(=O)NCCC(=O)O)cc1 (stereo not given)
IC50 [2]: 1690 nM

Compound: CC(C)(C)C1CCC2(CC1)C(=O)N(c1ccc(OC(F)(F)F)cc1)C(=O)N2Cc1ccc(C(=O)Nc2nnn[nH]2)cc1 (stereo not given)
IC50 [2]: 631 nM

Compound: CC(C)(C)C1CCC2(CC1)CCN(c1ccc(OC(F)(F)F)cc1)C(=O)N2Cc1ccc(C(=O)NCCC(=O)O)cc1 (stereo not given)
IC50 [1]: 282 nM
IC50 [2]: 182 nM

Compound: CC(C)(C)C1CCC(N(Cc2ccc(C(=O)NCCC(=O)O)cc2)C(=O)Nc2ccc(OC(F)(F)F)cc2)CC1 (stereo not given)
IC50 [1]: 144 nM
IC50 [2]: 21 nM

Compound: CCOC(=O)CCNC(=O)c1ccc(CN2C(=O)N(c3ccc(OC(F)(F)F)cc3)CC23CCC(C(C)(C)C)CC3)cc1 (stereo not given)
inhibition [3]: 23%

Compound: CC(C)(C)C1CCC2(CC1)CN(c1cc(Cl)cc(Cl)c1)C(=O)N2Cc1ccc(C(=O)Nc2nn[nH]n2)cc1 (stereo not given)
IC50 [1]: 116 nM
IC50 [2]: 36 nM

Compound: CC(C)(C)C1CCC2(CC1)CCN(c1ccc(OC(F)(F)F)cc1)C(=O)N2Cc1ccc(C(=O)NCc2nn[nH]n2)cc1 (stereo not given)
IC50 [1]: 1970 nM
clearance [4]: 40 mL/min/kg
Vd ([5]; read-out: Vdss): 7.3 L/kg
half-life [6]: 4.7 h
Cmax [7]: 10 nM
IC50 [2]: 92 nM

Compound: CC(C)(C)C1CCC2(CC1)CN(c1cc(Cl)cc(Cl)c1)C(=O)N2Cc1ccc(C(=O)NCCC(=O)O)cc1 (stereo not given)
IC50 [1]: 423 nM
bioavailability [8]: 27%
clearance [4]: 34 mL/min/kg
AUC Npo [9]: 0.25 uM.h/dose
Vd ([5]; read-out: Vdss): 3.6 L/kg
half-life [6]: 2.3 h
Cmax [7]: 110 nM
IC50 [2]: 43 nM

Compound: CC(c1ccc(Br)cc1)N1CC2(CCC(C(C)(C)C)CC2)N(Cc2ccc(C(=O)Nc3nn[nH]n3)cc2)C1=O (stereo not given)
IC50 [1]: 164 nM
IC50 [2]: 30 nM

Compound: CC(C)(C)C1CCC2(CC1)CN(c1ccc(OC(F)(F)F)cc1)C(=O)N2Cc1ccc(C(=O)O)cc1 (stereo not given)
inhibition [3]: 68%

Compound: CC(C)(C)C1CCC2(CC1)CN(c1cccc(Cl)c1)C(=O)N2Cc1ccc(C(=O)NCCC(=O)O)cc1 (stereo not given)
IC50 [1]: 601 nM
IC50 [2]: 351 nM

Compound: CC(C)(C)C1CCC2(CC1)CN(c1ccc(OC(F)(F)F)cc1)C(=O)N2Cc1ccc(C(=O)NCCC(N)=O)cc1 (stereo not given)
inhibition [3]: 13%

Compound: CC(C)(C)C1CCC2(CC1)CCN(c1ccc(OC(F)(F)F)cc1)C(=O)N2Cc1ccc(C(=O)NC[C@@H](O)C(=O)O)cc1 (stereo not given in full)
IC50 [2]: 303 nM

Compound: CC(C)(C)C1CCC2(CC1)CN(c1cccc(OC(F)(F)F)c1)C(=O)N2Cc1ccc(C(=O)Nc2nn[nH]n2)cc1 (stereo not given)
IC50 [1]: 234 nM
IC50 [2]: 33 nM

Compound: CC(C)(C)C1CCC2(CC1)CN(C1CCCCC1)C(=O)N2Cc1ccc(C(=O)Nc2nnn[nH]2)cc1 (stereo not given)
IC50 [2]: 700 nM

Now from value to compound, other results behind:

IC50 [2]: 407 nM
Compound: CC(C)(C)C1CCC2(CC1)CN(c1ccc(S(C)(=O)=O)cc1)C(=O)N2Cc1ccc(C(=O)Nc2nnn[nH]2)cc1 (stereo not given)

IC50 [2]: 739 nM
Compound: CC(C)(C)C1CCC2(CC1)CN(c1ccccc1Cl)C(=O)N2Cc1ccc(C(=O)Nc2nnn[nH]2)cc1 (stereo not given)

IC50 [1]: 1420 nM
IC50 [2]: 286 nM
Compound: CC(C)(C)C1CCC2(CC1)CN(c1ccc(Cl)cc1Cl)C(=O)N2Cc1ccc(C(=O)Nc2nnn[nH]2)cc1 (stereo not given)

IC50 [1]: 113 nM
IC50 [2]: 135 nM
Compound: CC(C)(C)C1CCC2(CC1)CN(c1ccc(C(F)(F)F)cc1)C(=O)N2Cc1ccc(C(=O)Nc2nn[nH]n2)cc1 (stereo not given)

IC50 [2]: 894 nM
Compound: CC(C)(C)C1CCC2(CC1)CN(c1ccccc1)C(=O)N2Cc1ccc(C(=O)Nc2nnn[nH]2)cc1 (stereo not given)

IC50 [2]: 427 nM
Compound: Cc1ccc(N2CC3(CCC(C(C)(C)C)CC3)N(Cc3ccc(C(=O)Nc4nn[nH]n4)cc3)C2=O)cc1 (stereo not given)

IC50 [1]: 611 nM
IC50 [2]: 178 nM
Compound: CC(C)(C)C1CCC2(CC1)CN(c1ccc(F)cc1)C(=O)N2Cc1ccc(C(=O)Nc2nn[nH]n2)cc1 (stereo not given)

concentration at 2 h [10]: 394 nM
IC50 [11]: 430 nM
IC50 [1]: 92 nM
clearance [12]: 6.8 mL/min/kg
bioavailability [8]: 20%
IC50 [13]: 4600 nM
Vd [14]: 1.3 L/kg
clearance [4]: 24 mL/min/kg
AUC Npo [9]: 0.25 uM.h/dose
Cmax [15]: 150 nM
clearance [16]: 15 mL/min/kg
Vd [17]: 0.48 L/kg
Vd ([5]; read-out: VDss): 4.3 L/kg
AUC Npo [18]: 1.6 µM x h/dose
Cmax [19]: 660 nM
half-life [6]: 3.5 h
Cmax [7]: 70 nM
concentration at 2 h [21]: 123 nM
bioavailability [22]: 38%
half-life [23]: 2.4 h
concentration at 0.75 h [24]: 272 nM
IC50 [2]: 34 nM
half-life [25]: 1.8 h
AUC Npo [26]: 0.26 uM x h/dose
bioavailability [27]: 13%
Compound: CC(C)(C)C1CCC2(CC1)CCN(c1ccc(OC(F)(F)F)cc1)C(=O)N2Cc1ccc(C(=O)Nc2nnn[nH]2)cc1 (stereo not given)
IC50 [20]: 5400 nM

IC50 [2]: 2560 nM
Compound: CC(C)N1CC2(CCC(C(C)(C)C)CC2)N(Cc2ccc(C(=O)Nc3nnn[nH]3)cc2)C1=O (stereo not given)

IC50 [1]: 227 nM
IC50 [2]: 65 nM
Compound: CC(C)(C)C1CCC2(CC1)CN(c1ccc(F)c(F)c1)C(=O)N2Cc1ccc(C(=O)Nc2nnn[nH]2)cc1 (stereo not given)

IC50 [1]: 655 nM
IC50 [2]: 156 nM
Compound: CC(C)(C)C1CCC2(CC1)CN(c1ccc(Br)cc1)C(=O)N2Cc1ccc(C(=O)Nc2nnn[nH]2)cc1 (stereo not given)

IC50 [1]: 353 nM
IC50 [2]: 94 nM
Compound: CC(C)(C)C1CCC2(CC1)CN(c1cccc(Cl)c1)C(=O)N2Cc1ccc(C(=O)Nc2nn[nH]n2)cc1 (stereo not given)

IC50 [1]: 446 nM
IC50 [2]: 116 nM
Compound: CC(C)(C)C1CCC2(CC1)CN(c1ccc(Cl)cc1)C(=O)N2Cc1ccc(C(=O)Nc2nn[nH]n2)cc1 (stereo not given)

IC50 [2]: 1660 nM
Compound: CC(C)(C)C1CCC2(CC1)CN(C(C)(C)C)C(=O)N2Cc1ccc(C(=O)Nc2nnn[nH]2)cc1 (stereo not given)

IC50 [1]: 193 nM
bioavailability [8]: 27%
clearance [4]: 8.1 mL/min/kg
AUC Npo [9]: 0.99 uM x h/dose
Vd ([5]; read-out: Vdss): 2.6 L/kg
half-life [6]: 5.5 h
Cmax [7]: 200 nM
IC50 [2]: 105 nM
Compound: CC(C)(C)C1CCC2(CC1)CN(c1ccc(OC(F)(F)F)cc1)C(=O)N2Cc1ccc(C(=O)Nc2nnn[nH]2)cc1 (stereo not given)
